# Measured values as given in ChEMBL document CHEMBL4837220, “Development of tricyclic N-benzyl-4-hydroxybutanamide derivatives as inhibitors of GABA transporters mGAT1-4 with anticonvulsant, antinociceptive, and antidepressant activity” (Eur J Med Chem, 2021).
# The source made the active and inactive calls.
# How the values were obtained:
# Mus musculus [1] = test: Antidepressant activity in Albino Swiss (CD-1) mouse assessed as reduction in immobility time at 8 mg/kg, ip measured for last 4 mins of 6 mins test by forced swim test relative to control; type: functional; parameters: scale not given: the % may be the effect or the level left
# Mus musculus [2] = test: Antidepressant activity in Albino Swiss (CD-1) mouse assessed as reduction in immobility time at 30 mg/kg, ip measured for last 4 mins of 6 mins test by forced swim test relative to control; type: functional; parameters: scale not given: the % may be the effect or the level left
# [3] = target: T1, Sodium- and chloride-dependent GABA transporter 1 (Mus musculus, UniProt P31648); test: Inhibition of NO711 binding to mouse GAT1 expressed in human HEK293 cell line by MS binding assay
# [4] = target: T1, Sodium- and chloride-dependent GABA transporter 1; test: Inhibition of mouse GAT1 expressed in human HEK293 cell line assessed as inhibition of [3H]GABA uptake measured after 40 mins by […]; type: cell-based
# Mus musculus [5] = test: Anticonvulsant activity in Albino Swiss (CD-1) mouse model of pilocarpine-induced status epilepticus assessed as reduction in latency to occurrence of status epilepticus at 100 mg/kg, […]; type: functional, organism-based
# Mus musculus [6] = test: Anticonvulsant activity in Albino Swiss (CD-1) mouse assessed as tonic seizures at 100 mg/kg, ip measured after 0.2 secs by maximal electroshock seizure test; type: functional; conditions: time 0.2 sec, 5.556e-05 h
# Method in brief: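 Male CD-1 mice (18–22 g), dosed i.p. 60 min before test. A 25 mA, 0.2 s stimulus was given via auricular electrodes. Endpoint was tonic hind limb extension, expressed as % of mice with extension per group; n = 6.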
# Mus musculus [7] = test: Anticonvulsant activity in CD-1 mouse assessed as elevation of seizure threshold at 100 mg/kg, ip measured by electroconvulsive threshold test relative to control; type: functional
# GABA transporter 2 = target: T2, GABA transporter 2 (Mus musculus, UniProt P31651); test: Inhibition of mouse GAT2 expressed in human HEK293 cell line assessed as inhibition of [3H]GABA uptake measured after 40 mins by […]; type: cell-based
# T2 sequence (P31651 whole entry): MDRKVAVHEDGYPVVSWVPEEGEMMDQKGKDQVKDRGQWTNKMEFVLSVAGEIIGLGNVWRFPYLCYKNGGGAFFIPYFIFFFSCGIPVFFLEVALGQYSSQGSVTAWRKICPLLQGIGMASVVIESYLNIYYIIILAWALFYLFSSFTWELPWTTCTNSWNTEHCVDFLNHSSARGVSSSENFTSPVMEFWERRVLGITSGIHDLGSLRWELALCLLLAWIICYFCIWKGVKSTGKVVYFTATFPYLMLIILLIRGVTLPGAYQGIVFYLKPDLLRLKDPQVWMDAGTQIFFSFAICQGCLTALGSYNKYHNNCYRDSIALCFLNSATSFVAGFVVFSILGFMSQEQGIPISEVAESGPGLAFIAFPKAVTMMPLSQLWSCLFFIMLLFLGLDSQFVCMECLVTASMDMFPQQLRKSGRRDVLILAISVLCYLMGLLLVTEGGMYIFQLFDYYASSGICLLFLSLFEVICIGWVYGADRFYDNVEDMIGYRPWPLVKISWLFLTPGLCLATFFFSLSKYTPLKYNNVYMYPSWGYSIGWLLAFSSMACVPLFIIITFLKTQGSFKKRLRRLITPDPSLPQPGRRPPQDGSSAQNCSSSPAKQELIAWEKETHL
# GABA transporter 4 = target: T3, GABA transporter 4 (Mus musculus, UniProt P31650); test: Inhibition of mouse GAT4 expressed in human HEK293 cell line assessed as inhibition of [3H]GABA uptake measured after 40 mins by […]; type: cell-based
# T3 sequence (P31650 whole entry): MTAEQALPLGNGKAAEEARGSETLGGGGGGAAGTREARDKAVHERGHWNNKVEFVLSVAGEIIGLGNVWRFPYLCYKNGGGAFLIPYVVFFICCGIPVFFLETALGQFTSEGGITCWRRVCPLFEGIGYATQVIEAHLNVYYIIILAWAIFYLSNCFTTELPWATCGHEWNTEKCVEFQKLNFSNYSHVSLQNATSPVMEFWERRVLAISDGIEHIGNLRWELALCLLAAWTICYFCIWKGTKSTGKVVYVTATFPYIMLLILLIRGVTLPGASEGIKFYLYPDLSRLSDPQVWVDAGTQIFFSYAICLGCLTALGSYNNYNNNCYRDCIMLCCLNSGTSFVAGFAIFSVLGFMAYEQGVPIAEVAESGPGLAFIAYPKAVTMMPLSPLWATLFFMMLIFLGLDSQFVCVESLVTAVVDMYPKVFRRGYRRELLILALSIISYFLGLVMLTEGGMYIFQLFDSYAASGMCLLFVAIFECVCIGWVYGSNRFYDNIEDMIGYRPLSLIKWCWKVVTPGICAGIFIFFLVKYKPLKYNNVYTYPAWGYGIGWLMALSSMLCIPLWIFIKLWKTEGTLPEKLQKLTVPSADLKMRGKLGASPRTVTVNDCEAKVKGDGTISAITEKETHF
# [8] = Hepatotoxicity in human HepG2 cells at 25 uM incubated for 72 hrs by MTS assay; type: cell-based; conditions: hepg2, 72 h
# Method in brief: (§1)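 Cells (HEK-293 or HepG2) were seeded at 0.7×10^4 per well and grown at 37 °C, 5% CO₂. Compounds at 0.1–100 µM were added in quadruplicate for 72 h, with 1% DMSO in medium as control. Viability was read by MTS absorbance at 492 nm. Analysis by one-way ANOVA with Bonferroni.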
# [9] = Hepatotoxicity in human HepG2 cells at 50 uM incubated for 72 hrs by MTS assay; type: cell-based; conditions: hepg2, 72 h; method in brief: as §1
# [10] = Hepatotoxicity in human HepG2 cells at 100 uM incubated for 72 hrs by MTS assay; type: cell-based; conditions: hepg2, 72 h; method in brief: as §1
# HEK293 = test: Cytotoxicity in human HEK293 cells assessed as reduction in cell viability at 1 uM incubated for 72 hrs by MTS assay; type: cell-based; conditions: hek293, 72 h; method in brief: as §1
# Mus musculus [11] = test: Antinociceptive activity in Albino Swiss (CD-1) mouse model of formalin-induced paw edema assessed as reduction in duration of nocifensive response by measuring licking/biting time at 30 mg/kg, ip pre-treated for 30 mins followed by formalin-stimulation and measured up to 5 mins; type: functional, organism-based
# Mus musculus [12] = test: Antidepressant activity in CD-1 mouse assessed as reduction in immobility time at 30 mg/kg, ip measured for last 4 mins of 6 mins test by forced swim test; type: functional, organism-based
# Method in brief: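 Male CD-1 mice, dosed i.p. 60 min before test. Mice were placed singly in cylinders with 10 cm water at 23–25 °C. Immobility (passive floating) was scored during the final 4 min of a 6-min session. Analysis by one-way ANOVA with Dunnett versus vehicle.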
# Mus musculus [13] = test: Anxiolytic-like activity in Albino Swiss (CD-1) mouse at 30 mg/kg, ip by four plate test; type: functional, organism-based
# Method in brief: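 Male CD-1 mice were dosed i.p. 60 min before test. After 15 s habituation on a four-plate floor, a 60 s test followed. Each plate-to-plate crossing triggered a 0.8 mA, 0.5 s shock. The number of punished crossings was counted. Analysis by one-way ANOVA with Dunnett.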
# Mus musculus [14] = test: Anxiolytic-like activity in Albino Swiss (CD-1) mouse assessed as increase in time spent in open arm at 30 mg/kg, ip measured for 5 mins by elevated plus maze test; type: functional, organism-based
# Method in brief: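 Male CD-1 mice were dosed i.p. 60 min before test. Each was placed in the centre of the plus maze facing a closed arm and video-recorded for 5 min. Measures were time in open arms and % open-arm entries of all entries. Analysis by one-way ANOVA with Dunnett; n = 7–10.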
# [15] = Effect on locomotor activity in Albino Swiss (CD-1) mouse at 30 mg/kg, ip; type: ADME, organism-based; conditions: in vivo
# Method in brief: (§2)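 Male CD-1 mice were habituated to activity cages for 15 min, then dosed i.p. 60 min before test. Light-beam crossings were counted over 30 min in 6-min bins (0–30 min). Analysis by repeated measures ANOVA with Bonferroni.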
# [16] = target: Sodium- and chloride-dependent GABA transporter 1 (Mus musculus) (UniProt P31648); test: Residual NO711 binding to mouse GAT1 expressed in human HEK293 cell line at 100 uM by MS binding assay relative to control
# Mus musculus [17] = test: Antidepressant-like activity in C57BL/6J mouse assessed as decrease in immobility time at 30 mg/kg, ip measured during last 4 mins of 6 mins test by tail suspension test
# Mus musculus [18] = test: Antinociceptive activity in Albino Swiss (CD-1) mouse model of formalin-induced paw edema at 30 mg/kg, ip pre-treated for 30 mins followed by formalin-stimulation and measured for 15 to 30 mins by formalin test
# Mus musculus [19] = test: Anticonvulsive activity in Albino Swiss (CD-1) mouse assessed as protection against pentylenetetrazole-induced seizure at 100 mg/kg, ip administered 60 mins prior to pentylenetetrazole challenge and measured for 30 mins; type: functional, organism-based
# Method in brief: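 Male CD-1 mice were given test compound or vehicle i.p. and 60 min later PTZ 100 mg/kg s.c. Mice were observed singly for 30 min, recording latency to first seizure episode and number of seizure episodes. Analysis by one-way ANOVA with Dunnett; n = 10–12.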
# [20] = Effect on locomotor activity in Albino Swiss (CD-1) mouse at 30 mg/kg, ip after 24 to 30 mins; type: ADME, organism-based; conditions: in vivo, time 24-30 min; method in brief: as §2
IC50 [4] [µM],IC50 (GABA transporter 2) [µM],IC50 (GABA transporter 4) [µM],residual activity [16] [%],SMILES,Activity (Mus musculus [1]),Activity (Mus musculus [5]),Activity (Mus musculus [6]) [%],Activity (Mus musculus [7]) [%],Activity [8],Activity [9],Activity [10],Activity (HEK293),Activity (Mus musculus [13]),Activity (Mus musculus [14]),Activity (Mus musculus [17]),Activity (Mus musculus [18]),also measured
–,–,–,–,Cc1ccsc1C(=CCCN1CCC[C@@H](C(=O)O)C1)c1sccc1C [TIAGABINE],59%,–,–,–,–,–,–,–,–,–,–,–,Activity (Mus musculus [2]): 97.4%; pKi [3]: 7.43
14.1,4.57,10.7,53,Cc1ccc(CNC(=O)C(CCO)N(C)CCC=C2c3ccccc3CCc3ccccc32)cc1 (centres undefined),–,Active,83,90,Non-Toxic,Toxic,Toxic,Non-Toxic,inactive,inactive,Active,Active,Activity (Mus musculus [11]): Active; Activity (Mus musculus [12]): Active; Activity [15]: Non-Toxic
21.9,15.5,9.55,75,CN(CCC=C1c2ccccc2C=Cc2ccccc21)C(CCO)C(=O)NCc1ccccc1 (centres undefined),Dose-Dependent Effect,inactive,83,43,Non-Toxic,Toxic,Toxic,Non-Toxic,inactive,inactive,Active,Active,Activity (Mus musculus [19]): inactive; Activity [20]: Non-Toxic
